Compound activity from PubChem.
This is a sample that favours compounds with a hit; in the whole collection about 0.79% have one here.
mIAP block – mouse IAP inhibition. purified mouse IAP, CDP-Star luminescence, 30 min. inhibition, % at 10 µM. actives 0.2% (n = 330,000). AID 2806;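 active = inhibition of at least 40% at 10 µM in the primary screen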;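 note: plate controls were DMSO with enzyme for no effect and no enzyme wells for full effect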
mIAP activ – increases mouse intestinal alkaline phosphatase activity. activation factor at 10 µM. actives 0.24% (n = 330,000). muIAP, CDP-Star luminescence, 30 min; hits give high values; 1 = vehicle-only enzyme signal, 0 = enzyme-free wells. AID 2805;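 active = activation factor of at least 2 at 20 µM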
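System: Mouse IAP enzyme | Also added: CDP-Star substrate | Dosing: Compounds dispensed in DMSO | Schedule: 30 min enzyme-substrate-compound incubation at room temperature | Technique: Chemiluminescence readout | Control set: DMSO-only wells and no-enzyme negative control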
hIAP inh – blocks human intestinal alkaline phosphatase; purified IAP, CDP-Star luminescence, 30 min; inhibition, % at 10 µM; actives 0.12% (n = 330,000);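 active = inhibition reaching a set limit with compound at 10 µM in the primary screen, cut at about 35% in these data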;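 note: plate controls were DMSO wells with enzyme for no effect and no-enzyme buffer wells for full effect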
Target sequence (P09923 whole entry, looked up): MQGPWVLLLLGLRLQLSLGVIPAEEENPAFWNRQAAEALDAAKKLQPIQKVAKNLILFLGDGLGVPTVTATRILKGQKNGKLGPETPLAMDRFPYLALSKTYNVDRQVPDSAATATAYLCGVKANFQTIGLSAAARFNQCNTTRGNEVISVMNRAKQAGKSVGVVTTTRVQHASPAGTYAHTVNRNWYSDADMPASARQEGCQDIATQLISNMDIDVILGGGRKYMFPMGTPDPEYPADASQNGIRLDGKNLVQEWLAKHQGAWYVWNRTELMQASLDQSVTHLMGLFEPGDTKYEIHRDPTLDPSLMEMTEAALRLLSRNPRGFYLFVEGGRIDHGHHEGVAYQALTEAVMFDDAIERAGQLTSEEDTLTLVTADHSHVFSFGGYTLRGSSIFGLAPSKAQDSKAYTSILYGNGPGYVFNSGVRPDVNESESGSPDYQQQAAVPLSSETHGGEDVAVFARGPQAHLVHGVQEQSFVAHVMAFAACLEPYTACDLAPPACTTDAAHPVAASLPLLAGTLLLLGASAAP
hIAP act – human IAP activation | purified human IAP, CDP-Star luminescence, 30 min; hits give high values; 1 = vehicle-only enzyme, 0 = enzyme-free background | activation factor at 10 µM | actives 0.16% (n = 330,000);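 active = activation factor of the enzyme at least 2-fold when tested at 20 µM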
bIAP activator – intestinal alkaline phosphatase (bovine) activation | actives 0.17% (n = 200,000) | purified bovine IAP, CDP-star luminescence, 30 min; hits give high values; fold of DMSO-control signal, blank-subtracted | activation factor at 20 µM;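 active = activation factor of 2 or more at 20 µM, a signal rise over negative controls twice the positive control's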
bIAP inh – blocks bovine intestinal alkaline phosphatase activity; 190,000 tested, under 10 active; AID 1019; purified bovine IAP, CDP-star luminescence, 30 min; inhibition, % at 20 µM;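 active = over 50% inhibition of intestinal alkaline phosphatase at 20 µM in the single-dose screen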
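System: Purified bovine intestinal alkaline phosphatase (IAP) enzyme | Input: IAP diluted 1/65,000,000 in the well | Also added: CDP-star chemiluminescent phosphatase substrate, 30 µM final | Dosing: 20 µM single dose | Times: Enzyme reaction for 30 min at room temperature | Detection: Luminescence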
Active calls of the source: *; . = no result given.

SMILES	mIAP block	mIAP activ	hIAP inh	hIAP act	bIAP activator	bIAP inh
O=C(O)CCN1C(=O)c2ccc(Oc3ccc([N+](=O)[O-])cc3)cc2C1=O	-1	1	-1	1	.	.
COc1ccc(-c2nc(-c3ccccn3)no2)cc1	6	0.94	-8	1.1	0.9	11
CC1(C)CC2=C(CO1)C(=S)NC(c1ccccc1)N2CC1CCCO1 (stereo unspecified)	7	0.93	-2	1	.	.
Cc1cccc(NC(=S)NC(NC(=O)c2ccco2)C(Cl)(Cl)Cl)c1 (stereo unspecified)	-104	2*	-2	1	0.8	19
CC(=O)NNC(=S)NC(=O)C(c1ccccc1)c1ccccc1	3	0.97	1	0.99	2.7*	-172
COc1ccc(N=C2SC(C(=O)O)CC(=O)N2Cc2ccc(OC)c(OC)c2)cc1 (stereo unspecified)	0	1	8	0.92	1	1
Cc1cc(-c2nn(-c3ccccc3F)cc2CNCCc2cnc[nH]2)c(C)s1	-9	1.1	-53	1.5	3*	-198
CCN(CC)CCNC(=O)c1ccc(NC(=O)C2CCN(c3ncnc4sc(C)c(C)c34)CC2)cc1	-14	1.1	-29	1.3	.	.
COc1cc(/C=C2\SC(=S)N(NC(=O)c3cccnc3)C2=O)ccc1O	35	0.65	30	0.7	.	.
Cc1ccc2c(c1)C1C=CCC1C(C(=O)O)N2 (stereo unspecified)	.	.	.	.	0.9	7
CCC(=O)OCC(=O)[C@@]1(OC(=O)CC)[C@@H](C)C[C@H]2[C@@H]3CCC4=CC(=O)C=C[C@]4(C)[C@@]3(Cl)[C@@H](O)C[C@@]21C	9	0.91	6	0.94	.	.
C1CCC(c2nn3c(-c4n[nH]c5c4CCC5)nnc3s2)CC1	2	0.98	-1	1	4.3*	-334
O=C(NCc1ccccc1C(F)(F)F)c1cccc2c1C(=O)c1ccc(N3CCCCC3)cc1S2(=O)=O	10	0.9	-1	1	.	.
CC(=O)Nc1sc(N/N=C\c2ccccc2)nc1-c1cccs1	22	0.78	-7	1.1	1	-3
COC(=O)CSc1nnc(-c2ccc(S(=O)(=O)NCc3ccccc3Cl)cc2)o1	-1	1	-9	1.1	0.9	8
c1ccc2c(c1)CCN(c1ncnc3c1[nH]c1ccccc13)C2	-26	1.3	-3	1	2.1*	-113
Cc1ccccc1CCN(C(=O)c1csnn1)C(C(=O)NC1CCCC1)c1ccncc1 (stereo unspecified)	1	0.99	-1	1	.	.
Cc1ccc(NC(=O)Nc2ccc(F)cc2)cc1Cl	-103	2*	-4	1	0.9	9
O=S(=O)(c1cnc[nH]1)N1CCN(C(c2ccc(F)cc2)c2ccc(F)cc2)CC1	5	0.95	-48	1.5	.	.
S=C(Nc1ccc(Oc2ccccc2)cc1)NC1CCCC1	-172	2.7*	2	0.98	1	1
COc1ccc(NC(=O)NC2CCCc3ccccc32)c(OC)c1 (stereo unspecified)	-13	1.1	-4	1	.	.
Cc1ccc(/C=c2\sc3nc(-c4ccccc4Br)nn3c2=O)o1	49*	0.51	20	0.8	1	3
COc1cc(NC(=O)C(Cc2ccccc2)n2cccc2)cc(OC)c1 (stereo unspecified)	-109	2.1*	-19	1.2	.	.
CCN(CC(=O)N1CCOCC1)S(=O)(=O)c1ccc(Cl)cc1	-3	1	-4	1	.	.
CSc1ccc(S(=O)(=O)Nc2ccc(S(=O)(=O)Nc3ccc(C)cc3)cc2)cc1	5	0.95	17	0.83	1	4
SMILES	mIAP block	mIAP activ	hIAP inh	hIAP act	bIAP activator	bIAP inh
COc1ccc(C2=NOC(Cn3nc(-c4ccccc4)cc3C(=O)NCc3ccccc3OC)C2)cc1 (stereo unspecified)	-107	2.1*	0	1	.	.
CCn1c(C)nc2cc(C(=O)N/N=C/c3ccccc3)ccc21	8	0.92	9	0.91	0.9	5
Cc1c(C(=O)Nc2ccccc2[N+](=O)[O-])csc1-c1ccccc1	9	0.91	13	0.87	3.7*	-266
O=C(NCc1cccnc1)Nc1ccccc1C(F)(F)F	6	0.94	2	0.97	.	.
O=C(Cc1ccccc1Cl)N1CCN(c2ncccn2)CC1	-3	1	-21	1.2	1.2	-15
CC(C)CCNC(=S)Nc1ccc(Br)cc1	-124	2.2*	-17	1.2	1	-4
CCOC(=O)CSc1nc2c(c(=O)[nH]c(=O)n2C)n1CCc1ccccc1	-10	1.1	-11	1.1	0.9	10
COc1ccccc1CNC(=O)CCNC(=O)c1ccco1	6	0.94	1	0.99	.	.
COc1ccc(CCNC(=O)CSc2cn(Cc3cccc(C)c3)c3ccccc23)cc1OC	-125	2.2*	7	0.93	0.9	13
S=c1[nH]nc(CCCc2n[nH]c(=S)o2)o1	3	0.97	-15	1.2	.	.
CCOc1cc(/C=C2\NC(=S)N(c3c(C)n(C)n(-c4ccccc4)c3=O)C2=O)ccc1O	42*	0.58	33	0.67	0.9	9
CCN(CC)CCCC(C)NC(=O)c1ccc(C(F)(F)F)cc1 (stereo unspecified)	7	0.93	2	0.98	1.1	-8
Cc1ccc(NC(=O)CCC(=O)c2ccc(F)cc2)cc1Cl	-2	1	-10	1.1	1	4
O=Cc1ccccc1OCc1nnsc1Cl	7	0.93	0	1	1	2
CCOc1ccc(C(=O)N/N=C/c2ccccc2[N+](=O)[O-])cc1	-10	1.1	-12	1.1	2*	-101
COc1ccc(NC(=O)NC23CC4(C)CC(C)(CC(C)(C4)C2)C3)cc1OC	-294	3.9*	13	0.87	0.9	8
CCC(C)(C)NC(=O)C(c1cccs1)N(C(=O)c1ccn[nH]1)c1cccc(OC)c1 (stereo unspecified)	-4	1	6	0.94	2.1*	-106
CN(C)CCCNS(=O)(=O)c1ccc(N2CCC(c3ccc(Cl)cc3)=N2)cc1	-89	1.9	-18	1.2	2.2*	-125
O=C(CSc1ccccn1)Nc1cccc2ccccc12	68*	0.32	5	0.95	0.9	11
C[C@H](CO)N1C[C@H](C)[C@@H](CN(C)C(=O)Nc2ccc3c(c2)OCO3)Oc2ccc(NC(=O)Nc3ccc4c(c3)OCO4)cc2C1=O	-139	2.4*	-15	1.2	.	.
O=C(CC1(CC2=NS(=O)(=O)c3ccccc3N2)CCCC1)NCCc1ccccc1	-4	1	-4	1	.	.
CC(NC(=O)NC1CCCCC1)C(c1cccs1)N1CCN(c2ccccc2)CC1 (stereo unspecified)	-100	2*	22	0.79	1.3	-32
OC[C@@H]1[C@@H](c2ccc(F)cc2)C(c2cccc(Cl)c2)=NN1c1ccccc1	-113	2.1*	.	.	.	.
Nc1nnnn1/N=C/c1ccco1	6	0.94	-4	1	1	2
